Measurements from different studies.
Protocols differ between the studies behind these lines.
HDAC9: Histone deacetylase 9 (HDAC9, Homo sapiens, UniProt Q9UKV0)
CA9: Carbonic anhydrase 9 (CA9, Homo sapiens, UniProt Q16790)
PDE4C: 3',5'-cyclic-AMP phosphodiesterase 4C (PDE4C, Homo sapiens, UniProt Q08493)
PKN1: Serine/threonine-protein kinase N1 (PKN1, Homo sapiens, UniProt Q16512)
PRSS1: Serine protease 1 (PRSS1, Bos taurus, UniProt P00760)
SIRT5: NAD-dependent protein deacylase sirtuin-5, mitochondrial (SIRT5, Homo sapiens, UniProt Q9NXA8)
PADI4: Protein-arginine deiminase type-4 (PADI4, Homo sapiens, UniProt Q9UM07)

| Compound | target | test | conditions | IC50 [nM] |
| --- | --- | --- | --- | --- |
| Nc1ccc(-c2ccncc2)cc1NC(=O)N1CCCC1 | HDAC9 | enzyme activity, inhibitor |  | > 33300 |
| Cc1ccc(S(=O)(=O)N=C2C=C(Sc3nnc[nH]3)C(=O)c3ccccc32)cc1 | Induced myeloid leukemia cell differentiation protein Mcl-1 (MCL1, Homo sapiens, UniProt Q07820) | ligand displacement, FP |  | 450 |
| CN(C)c1ccc(/C=C2/SC(Nc3ccc(S(N)(=O)=O)cc3)=NC2=O)cc1 | CA9 | enzyme activity, inhibitor |  | 76.1 |
| Cc1ccc(C(=O)NCCC(=O)NCc2cc(S(N)(=O)=O)ccc2F)c(O)c1 | CA9 | enzyme activity, inhibitor |  | 1660 |
| COc1ccc([C@@H]2CN(C(=O)[C@@H](O)CO)C[C@@]2(C)[C@@H](C)O)cc1OC1CN(c2ccc(C)cn2)C1 | PDE4C | enzyme activity, inhibitor |  | 2.4 |
| CNC(=O)c1cc2c(Oc3ccc(NC(=O)C4(C(=O)Nc5ccc(F)cc5)CC4)cc3)ccnc2cc1OC | Tyrosine-protein kinase HCK (HCK, Homo sapiens, UniProt P08631) | enzyme activity, inhibitor, radiometric |  | 24 |
| CCCC[C@H](NC(=O)C1CN(C)C1)c1ncc(-c2cc3ccccc3nc2OC)[nH]1 | HDAC9 | enzyme activity, inhibitor |  | > 30000 |
| O=C(O)c1ccc(-c2c[nH]c3ncc(-c4ccccc4)cc23)cc1C1CCCC1 | PKN1 | enzyme activity, inhibitor |  | 220 |
| O=c1c(O)c(-c2ccc(O)c(O)c2)oc2cc(O)cc(O)c12 | Sulfotransferase 1A1 (SULT1A1, Homo sapiens, UniProt P50225) | enzyme activity, inhibitor |  | 529 |
| COc1cc(NCC(=O)Nn2c(C)nc3ccc(Cl)cc3c2=O)cc(OC)c1OC | PRSS1 | enzyme activity, inhibitor |  | 54300 |
| O=C(O)CCNC(=S)NCCCC[C@H](NS(=O)(=O)c1cccc(F)c1)C(=O)N[C@@H](Cc1c[nH]c2ccccc12)C(=O)NC1CCC1 | SIRT5 | enzyme activity, inhibitor, fluorescence |  | 93 |
| COc1cc2c(c(OC)c1OC)-c1c(cc3c(c1OC)OCO3)C[C@H](C)[C@](C)(O)[C@H]2OC(=O)c1ccccc1 | Cytochrome P450 3A5 (CYP3A5, Homo sapiens, UniProt P20815) | enzyme activity, inhibitor | 15 min, pH 7.4 | 370 |
| CC1Cc2cc(-c3cn(C)nn3)ccc2N1Cc1ccoc1C(=O)Nc1ccc(S(N)(=O)=O)cc1 (stereo not drawn) | CA9 | enzyme activity, inhibitor |  | 132 |
| Cn1ncc(Cl)c1-c1cc(C(=O)N[C@H](CN)Cc2ccc(F)c(F)c2)oc1Cl | PKN1 | enzyme activity, inhibitor |  | 19 |
| CCOCc1nc(O)c(-c2nnc(Cc3ccc(Cl)cn3)o2)c(O)c1-c1c(OC)cccc1OC | Histamine H1 receptor (HRH1, Homo sapiens, UniProt P35367) | ligand displacement, radioligand |  | > 30000 |
| Cc1cc(C(=O)N2CCN(Cc3nc(-c4ccc(Cl)cc4)no3)CC2)ccc1S(N)(=O)=O | CA9 | enzyme activity, inhibitor |  | 81 |
| CC(C)C[C@H](NC(=O)[C@H]1O[C@@H]1C(=O)O)C(=O)NCCCCN=C(N)N | Cathepsin L2 (CTSV, Homo sapiens, UniProt O60911) | enzyme activity, inhibitor |  | 5.41 |
| CCn1c(-c2nc3ccc(C(=O)N4CCCC(N)C4)cc3n2C)cc2ccccc21 (stereo not drawn) | PADI4 | ligand displacement, FP |  | > 100000 |
| CN/C(=N/CCSCc1nc[nH]c1C)NC#N | Solute carrier family 22 member 7 (SLC22A7, Homo sapiens, UniProt Q9Y694) | transporter uptake, inhibitor |  | 22000 |
| COc1cc(/C=N/n2c(C)nc3ccc(C)cc3c2=O)ccc1OCc1ccccc1 | PRSS1 | enzyme activity, inhibitor |  | 108000 |

| Compound | target | test | conditions | IC50 [nM] |
| --- | --- | --- | --- | --- |
| CCNC(=O)[C@H](CCCNC(=N)CF)NC(=O)c1ccccc1 | PADI4 | enzyme activity, inhibitor |  | 24300 |
| CN1CCN(c2ccc(Nc3ncc4cc(C#N)c(=O)n(C5CCCC5)c4n3)cc2)CC1 | PKN1 | enzyme activity, inhibitor |  | 7050 |
| NS(=O)(=O)c1ccc(NC(=O)COC(=O)C(=Cc2cccs2)c2cccs2)cc1 | CA9 | enzyme activity, inhibitor |  | 322 |
| COc1cc(/C=N/n2c(C)nc3ccc(Br)cc3c2=O)ccc1O | PRSS1 | enzyme activity, inhibitor |  | 46400 |
| NS(=O)(=O)c1ccc(Nc2nc(OCC3CCCCC3)c3[nH]cnc3n2)cc1 | PKN1 | enzyme activity, inhibitor |  | 828 |
| N#C/C(=C\c1ccc(-c2cc(Cl)ccc2Cl)o1)C(=O)Nc1cccc2ncccc12 | SIRT5 | enzyme activity, inhibitor, HPLC |  | > 100000 |
| CN1CCN(Cc2ccc(-c3cnc4[nH]cc(-c5ccc6[nH]ccc6c5)c4c3)cc2)CC1 | PKN1 | enzyme activity, inhibitor |  | 178 |
| COc1ccc2cc(/C=N/n3c(C)nc4ccc(Br)cc4c3=O)ccc2c1 | PRSS1 | enzyme activity, inhibitor |  | 40700 |
| N#CCNC(=O)c1ccc(-c2ccnc(Nc3ccc(N4CCOCC4)cc3)n2)cc1 | PKN1 | enzyme activity, inhibitor |  | 278 |
| CNC(=O)c1ccc(NC(=O)CN(Cc2ccc(Cl)cc2)C(=O)c2ccc(S(N)(=O)=O)c(C)c2)c(F)c1 | CA9 | enzyme activity, inhibitor |  | 28.8 |
| CN1CCC(Nc2nc(Nc3ccc(Oc4ccccc4)cc3)c3c(=O)[nH]cc(Br)c3n2)CC1 | PKN1 | enzyme activity, inhibitor |  | 101 |
| COc1ccc(S(=O)(=O)N2Cc3cc(O)c(O)cc3CC2C(=O)NO)cc1 (stereo not drawn) | Matrix metalloproteinase-9 (MMP9, Homo sapiens, UniProt P14780) | enzyme activity, inhibitor |  | > 1000 |
| NS(=O)(=O)c1ccc(NC(=O)COC(=O)c2c3c(nc4ccccc24)C(=Cc2ccco2)CCC3)cc1 | CA9 | enzyme activity, inhibitor |  | 96 |
| O=C(c1ccc(Nc2nccc(-c3cc4ccccc4s3)n2)cc1)N1CCC(N2CCCC2)CC1 | PKN1 | enzyme activity, inhibitor |  | 49 |
| COC(=O)C1CCCCN1C(=O)c1cccc(NC(=O)CSc2ccc(S(N)(=O)=O)cc2)c1 (stereo not drawn) | CA9 | enzyme activity, inhibitor |  | 91 |
| Clc1ccc(C2(c3ccc(-c4cn[nH]c4)cc3)CCNCC2)cc1 | PKN1 | enzyme activity, inhibitor |  | 49 |
| COc1ccc(C(=O)N2CCCC(C(=O)Nc3cc(S(N)(=O)=O)ccc3O)C2)c2ccccc12 (stereo not drawn) | CA9 | enzyme activity, inhibitor |  | 2610 |
| CCc1ccc(/C=N/n2c(C)nc3ccc(C)cc3c2=O)s1 | PRSS1 | enzyme activity, inhibitor |  | 224000 |
| COc1ccc(C2=NN(C3CCCCCC3)C(=O)[C@@H]3CC=CC[C@H]23)cc1-c1ccc(C(N)=O)cc1 (relative stereo) | PDE4C | enzyme activity, inhibitor |  | 501 |
